In ChEMBL document CHEMBL1122996, “Interactions of apomorphine with serum and tissue proteins” (J Med Chem, 1985):

Key:
Mus musculus [1] = organism: Mus musculus; assay: Radio activity accumulation in forebrain without striatum (Excreatable reactivity) on 14 days; format: functional
Outline: (§1)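 Male CD-1 mice (~35 g, n=10 per group) given apomorphine 30 mg/kg fortified with [3H]-apomorphine (0.153 mCi/kg) ip, either once or daily for 14 days. Sampled 24 h after the last dose: plasma from infraorbital sinus (extractable and nonextractable radioactivity) and brain regions (striatum, cerebellum, forebrain without striatum). Radioactivity expressed as µg apomorphine equivalent per mL or per g […].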

Mus musculus [2] = organism: Mus musculus; assay: Radio activity accumulation in forebrain without striatum (Excreatable reactivity) on day 1; format: functional; outline: as §1
Mus musculus [3] = organism: Mus musculus; assay: Percentage of covalently bound total in cerebellum of mouse; format: functional
Outline: (§2)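 Male CD-1 mice (~35 g, n=10) given apomorphine 30 mg/kg with [3H]-apomorphine (0.153 mCi/kg) ip daily for 14 days, killed 24 h after the last dose. Plasma from infraorbital sinus; brain split into striatum, cerebellum, forebrain without striatum. Protein-bound radioactivity expressed as µg/g protein (albumin equivalent; plasma µg/mL) and as % of total tissue radioactivity.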

Mus musculus [4] = organism: Mus musculus; assay: Percentage of covalently bound total in striatum of mouse; format: functional; outline: as §2
Mus musculus [5] = organism: Mus musculus; assay: Radio activity covalently bound to cerebellum of mouse brain; format: functional; outline: as §2
Mus musculus [6] = organism: Mus musculus; assay: Radio activity covalently bound to forebrain without striatum of mouse brain; format: functional; outline: as §2
Mus musculus [7] = organism: Mus musculus; assay: Radio activity covalently bound to striatum of mouse brain; format: functional; outline: as §2
Mus musculus [8] = organism: Mus musculus; assay: Radio activity accumulation in cerebellum (Excreatable reactivity) on 14 days; format: functional; outline: as §1
Mus musculus [9] = organism: Mus musculus; assay: Radio activity accumulation in cerebellum (Excreatable reactivity) on day 1; format: functional; outline: as §1
Mus musculus [10] = organism: Mus musculus; assay: Ratio of accumulation of radioactivity from 14 to 1 day in cerebellum; format: functional
Outline: (§3)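 Male CD-1 mice (~35 g, 10 per group) received 1 at 30 mg/kg ip with [³H]-1 (0.153 mCi/kg), once or daily for 14 days, with free access to food and water. At 24 h after the last dose, plasma (infraorbital sinus), brain regions, kidney, liver and GI tract were taken for radioactivity counting. The accumulation ratio is radioactivity after 14 doses divided by radioactivity after 1 dose.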

Mus musculus [11] = organism: Mus musculus; assay: Radio of accumulation of radioactivity from 14 to 1 day in nonextractable radioactivity in plasma brain; format: functional; outline: as §3
Mus musculus [12] = organism: Mus musculus; assay: Ratio of accumulation of radioactivity from 14 to 1 day in plasma contents; format: functional; outline: as §3
Mus musculus [13] = organism: Mus musculus; assay: Radio activity in skeletal tissue (% dose/g of wet wt) on 14 days; format: functional
Outline: (§4)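 Male CD-1 mice (~35 g, n=10 per group) received apomorphine 30 mg/kg with [3H]-apomorphine (0.153 mCi/kg) ip, once or daily for 14 days. Killed 24 h after the last dose; GI tract (with contents or washed with distilled water), liver and kidney (rinsed of blood) and skeletal tissue taken. Radioactivity given as % of total dose; skeletal tissue as % dose/g wet weight.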

Mus musculus [14] = organism: Mus musculus; assay: Radio activity in skeletal tissue(% dose/g of wet wt) contents on day 1; format: functional; outline: as §4
Mus musculus [15] = organism: Mus musculus; assay: Ratio of accumulation of radioactivity from 14 to 1 day in skeletal tissue (%dose/g of wet wt); format: functional; outline: as §3
Mus musculus [16] = organism: Mus musculus; assay: Ratio of accumulation of radioactivity from 14 to 1 day in liver; format: functional; outline: as §3
Mus musculus [17] = organism: Mus musculus; assay: Radio activity of [3H]-l in mice kidney on day 1; format: functional; outline: as §4
Mus musculus [18] = organism: Mus musculus; assay: Radio activity of [3H]-l in mice kidney on 14 days; format: functional; outline: as §4
Mus musculus [19] = organism: Mus musculus; assay: Ratio of accumulation of radioactivity from 14 to 1 day in kidney; format: functional; outline: as §3
Mus musculus [20] = organism: Mus musculus; assay: Radio activity of [3H]-l in mice liver on 14 days; format: functional; outline: as §4
Mus musculus [21] = organism: Mus musculus; assay: Radio activity of [3H]-l in mice liver on day 1; format: functional; outline: as §4
Mus musculus [22] = organism: Mus musculus; assay: Percentage of covalently bound total in plasma of mouse; format: functional; outline: as §2
Mus musculus [23] = organism: Mus musculus; assay: Radio activity covalently bound to plasma of mouse brain; format: functional; outline: as §2
Mus musculus [24] = organism: Mus musculus; assay: Radio activity of [3H]-l in mice GI tract with its contents on day 1; format: functional, Gastrointestinal tract; outline: as §4
Mus musculus [25] = organism: Mus musculus; assay: Radio activity of [3H]-l in mice in GI tract with its contents on 14 days; format: functional, Gastrointestinal tract; outline: as §4
Mus musculus [26] = organism: Mus musculus; assay: Radio activity of [3H]-l in washed mice GI tract on 14 days; format: functional, Gastrointestinal tract; outline: as §4
Mus musculus [27] = organism: Mus musculus; assay: Radio activity of [3H]-l in washed mice GI tract on day 1; format: functional, Gastrointestinal tract; outline: as §4
Mus musculus [28] = organism: Mus musculus; assay: Ratio of accumulation of radioactivity from 14 to 1 day in GI tract with its contents; format: functional, Gastrointestinal tract; outline: as §3
Mus musculus [29] = organism: Mus musculus; assay: Ratio of accumulation of radioactivity from 14 to 1 day in washed gastro intestinal track; format: functional; outline: as §3
Mus musculus [30] = organism: Mus musculus; assay: Radio activity accumulation in nonextractable radioactivity in plasma brain striatum (Excreatable reactivity) on day 1; format: functional; outline: as §1
Mus musculus [31] = organism: Mus musculus; assay: Radio activity accumulation in nonextractable radioactivity in striatum (Excreatable reactivity) on 14 days; format: functional; outline: as §1
Mus musculus [32] = organism: Mus musculus; assay: Ratio of accumulation of radioactivity from 14 to 1 day in striatum; format: functional; outline: as §3
Mus musculus [33] = organism: Mus musculus; assay: Radio activity accumulation in extractable reactivity in plasma (Excreatable reactivity) on day 1; format: functional; outline: as §1
Mus musculus [34] = organism: Mus musculus; assay: Radio activity accumulation in extractable reactivity in plasma brain (Excreatable reactivity) on 14 days; format: functional; outline: as §1

## CN1CCc2cccc3c2[C@H]1Cc1ccc(O)c(O)c1-3 [APOMORPHINE]
Mus musculus [1]
  Accumulation: 69.6 µg/g
Mus musculus [2]
  Accumulation: 23.1 µg/g
Mus musculus [3]
  Binding: 1.71%
Mus musculus [4]
  Binding: 1.65%
Mus musculus [5]
  Binding: 0.98 µg/g
Mus musculus [6]
  Binding: 1.13 µg/g
Mus musculus [7]
  Binding: 0.94 µg/g
Mus musculus [8]
  Accumulation: 57.3 µg/g
Mus musculus [9]
  Accumulation: 20 µg/g
Mus musculus [10]
  Ratio: 2.9
Mus musculus [11]
  Ratio: 2.6
Mus musculus [12]
  Ratio: 2.6
Mus musculus [13]
  Amount: 0.394%
Mus musculus [14]
  Amount: 0.245%
Mus musculus [15]
  Ratio: 1.6
Mus musculus [16]
  Ratio: 2.6
Mus musculus [17]
  Amount: 0.107%
Mus musculus [18]
  Amount: 0.331%
Mus musculus [19]
  Ratio: 3.1
Mus musculus [20]
  Amount: 0.99%
Mus musculus [21]
  Amount: 0.38%
Mus musculus [22]
  Binding: 2.88%
Mus musculus [23]
  Binding: 0.68 µg/mL
Mus musculus [24]
  Amount: 1.48%
Mus musculus [25]
  Amount: 4.01%
Mus musculus [26]
  Amount: 0.558%
Mus musculus [27]
  Amount: 0.065%
Mus musculus [28]
  Ratio: 2.7
Mus musculus [29]
  Ratio: 9.7
Mus musculus [30]
  Accumulation: 21.4 µg/g
Mus musculus [31]
  Accumulation: 56.9 µg/g
Mus musculus [32]
  Ratio: 2.7
Mus musculus [33]
  Accumulation: 0.561 µg/mL
Mus musculus [34]
  Accumulation: 1.42 µg/mL
